# Data taken from ChEMBL document CHEMBL1144932, “Design, synthesis, and biological properties of new bis(acridine-4-carboxamides) as anticancer agents” (J Med Chem, 2003).
# Assays:
# [1] = organism: Homo sapiens; experiment: In vitro cytotoxic activity against human colon adenocarcinoma (HT-29).; type: functional
# Procedure, shortened: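 HT29 cells were seeded at 2.5 × 10^4 cells/mL of medium and drug solutions were added. Exposure lasted 144 h. IC50 is the drug concentration inhibiting cell growth by 50%. Assays were run in triplicate.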
# [2] = Apparent equilibrium constant for DNA binding (G-C); type: ADME
# Procedure, shortened: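 Ethidium displacement at pH 7.0 in buffer of 10 mM Na2HPO4, 10 mM NaH2PO4, 1 mM EDTA with 1.26 μM ethidium bromide and 1 μM CT-DNA, [poly(dA-dT)]2 or [poly(dG-dC)]2. Drug stock (~5 mM in DMSO) added serially. Fluorescence read at 20 °C, excitation 546 nm, emission 595 nm. C50 is the mean of three determinations. Kapp = 1.26/C50 × 10^7.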
# [3] = test system: MCF7; experiment: Percent growth of breast MCF-7 cell line at compound concentration 10e-6 was determined; type: functional, Homo sapiens
# Procedure, shortened: (§1)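 Cells in the NCI panel were exposed for 48 h to 10^-8, 10^-6 and 10^-4 or 10^-5 M drug. Growth is given as percent of untreated control (100%). Negative values are the percent of cells killed relative to the initial cell number.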
# [4] = test system: MCF7; experiment: Percent growth of breast MCF-7 cell line at compound concentration 10e-8 was determined; type: functional, Homo sapiens; procedure, shortened: as §1
# [5] = test system: MCF7; experiment: Percent growth of breast MCF-7 cell line at compound concentration 10e-5 was determined; type: functional, Homo sapiens; procedure, shortened: as §1
# [6] = test system: HCT-116; experiment: Percent growth of colon HCT116 cell line at compound concentration 10e-5 was determined; type: functional, Homo sapiens; procedure, shortened: as §1
# [7] = test system: HCT-116; experiment: Percent growth of colon HCT116 cell line at compound concentration 10e-6 was determined; type: functional, Homo sapiens; procedure, shortened: as §1
# [8] = test system: HCT-116; experiment: Percent growth of colon HCT116 cell line at compound concentration 10e-8 was determined; type: functional, Homo sapiens; procedure, shortened: as §1
# [9] = test system: NCI-H460; experiment: Percent growth of lung-NSC NCI-H460 cell line at compound concentration 10e-5 was determined; type: functional, Homo sapiens; procedure, shortened: as §1
# [10] = test system: NCI-H460; experiment: Percent growth of lung-NSC NCI-H460 cell line at compound concentration 10e-6 was determined; type: functional, Homo sapiens; procedure, shortened: as §1
# [11] = test system: RPMI-8226; experiment: Percent growth of leukemia RPMI-8226 cell line at compound concentration 10e-5 was determined; type: functional, Homo sapiens; procedure, shortened: as §1
# [12] = test system: RPMI-8226; experiment: Percent growth of leukemia RPMI-8226 cell line at compound concentration 10e-6 was determined; type: functional, Homo sapiens; procedure, shortened: as §1
# [13] = test system: RPMI-8226; experiment: Percent growth of leukemia RPMI-8226 cell line at compound concentration 10e-8 was determined; type: functional, Homo sapiens; procedure, shortened: as §1
# [14] = test system: NCI-H460; experiment: Percent growth of lung-NSC NCI-H460 cell line at compound concentration 10e-8 was determined; type: functional, Homo sapiens; procedure, shortened: as §1
# [15] = test system: LOX IMVI; experiment: Percent growth of melanoma LOX IMVI cell line at compound concentration 10e-5 was determined; type: functional, Homo sapiens; procedure, shortened: as §1
# [16] = test system: LOX IMVI; experiment: Percent growth of melanoma LOX IMVI cell line at compound concentration 10e-6 was determined; type: functional, Homo sapiens; procedure, shortened: as §1
# [17] = test system: LOX IMVI; experiment: Percent growth of melanoma LOX IMVI cell line at compound concentration 10e-8 was determined; type: functional, Homo sapiens; procedure, shortened: as §1
# [18] = test system: OVCAR-4; experiment: Percent growth of ovarian OVCAR-4 cell line at compound concentration 10e-5 was determined; type: functional, Homo sapiens; procedure, shortened: as §1
# [19] = test system: OVCAR-4; experiment: Percent growth of ovarian OVCAR-4 cell line at compound concentration 10e-8 was determined; type: functional, Homo sapiens; procedure, shortened: as §1
# [20] = test system: 786-0; experiment: Percent growth of renal 786-0 cell line at compound concentration 10e-5 was determined; type: functional, Homo sapiens; procedure, shortened: as §1
# [21] = test system: 786-0; experiment: Percent growth of renal 786-0 cell line at compound concentration 10e-6 was determined; type: functional, Homo sapiens; procedure, shortened: as §1
# [22] = test system: 786-0; experiment: Percent growth of renal 786-0 cell line at compound concentration 10e-8 was determined; type: functional, Homo sapiens; procedure, shortened: as §1
# [23] = test system: DU-145; experiment: Percent growth of prostate DU-145 cell line at compound concentration 10e-5 was determined; type: functional, Homo sapiens; procedure, shortened: as §1
# [24] = test system: DU-145; experiment: Percent growth of prostate DU-145 cell line at compound concentration 10e-6 was determined; type: functional, Homo sapiens; procedure, shortened: as §1
# [25] = test system: DU-145; experiment: Percent growth of prostate DU-145 cell line at compound concentration 10e-8 was determined; type: functional, Homo sapiens; procedure, shortened: as §1
# [26] = test system: SNB-19; experiment: Percent growth of CNS SNB-19 cell line at compound concentration 10e-5 was determined; type: functional, Homo sapiens; procedure, shortened: as §1
# [27] = test system: SNB-19; experiment: Percent growth of CNS SNB-19 cell line at compound concentration 10e-6 was determined; type: functional, Homo sapiens; procedure, shortened: as §1
# [28] = test system: SNB-19; experiment: Percent growth of CNS SNB-19 cell line at compound concentration 10e-8 was determined; type: functional, Homo sapiens; procedure, shortened: as §1
# [29] = test system: OVCAR-4; experiment: Percent growth of ovarian OVCAR-4 cell line at compound concentration 10e-6 was determined; type: functional, Homo sapiens; procedure, shortened: as §1
compound,measurement,setting,value
CN(C)CCNC(=O)c1ccc(NCCN(C)C)c2c(O)c3cc(O)ccc3nc12,IC50,[1],2 µM
CN(C)CCNC(=O)c1ccc(NCCN(C)CCNc2ccc(C(=O)NCCN(C)C)c3nc4ccccc4cc23)c2cc3ccccc3nc12,K app,[2],7.2e+06 M⁻¹
same,IC50,[1],0.47 µM
CN(C)CCNC(=O)c1ccc(NCCN(C)CCNc2ccc(C(=O)NCCN(C)C)c3nc4ccc(O)cc4c(O)c23)c2c(O)c3cc(O)ccc3nc12,K app,[2],1.4e+07 M⁻¹
same,IC50,[1],> 10 µM
COc1ccc2nc3c(C(=O)NCCN(C)C)ccc(NCCCN(C)CCCNc4ccc(C(=O)NCCN(C)C)c5nc6ccc(OC)cc6c(O)c45)c3c(O)c2c1,K app,[2],1.4e+08 M⁻¹
same,IC50,[1],0.039 µM
CN(C)CCNC(=O)c1ccc(NCCN(C)C)c2cc3ccccc3nc12,K app,[2],2.3e+08 M⁻¹
same,IC50,[1],0.007 µM
CN(C)CCNC(=O)c1ccc(NCCCN(C)CCCNc2ccc(C(=O)NCCN(C)C)c3nc4ccc([N+](=O)[O-])cc4c(O)c23)c2c(O)c3cc([N+](=O)[O-])ccc3nc12,K app,[2],2.3e+08 M⁻¹
same,Growth,[3],0%
same,Growth,[4],26%
same,Growth,[5],-86%
same,Growth,[6],-94%
same,Growth,[7],-5%
same,Growth,[8],31%
same,IC50,[1],< 0.0001 µM
same,Growth,[9],-95%
same,Growth,[10],-31%
same,Growth,[11],-58%
same,Growth,[12],-44%
same,Growth,[13],12%
same,Growth,[14],28%
same,Growth,[15],-93%
same,Growth,[16],-40%
same,Growth,[17],28%
same,Growth,[18],-72%
same,Growth,[19],67%
same,Growth,[20],-95%
same,Growth,[21],6%
same,Growth,[22],41%
same,Growth,[23],-93%
same,Growth,[24],-2%
same,Growth,[25],55%
same,Growth,[26],-96%
same,Growth,[27],-7%
same,Growth,[28],42%
same,Growth,[29],16%
CN(C)CCNC(=O)c1ccc(NCCN(C)C)c2c(=O)c3ccccc3[nH]c12,IC50,[1],0.094 µM
CN(C)CCNc1ccc(C(=O)NCCN(C)CCNC(=O)c2ccc(NCCN(C)C)c3c(O)c4ccccc4nc23)c2nc3ccccc3c(O)c12,IC50,[1],0.48 µM
CN(C)CCNc1ccc(C(=O)NCCN(C)CCN(C)CCNC(=O)c2ccc(NCCN(C)C)c3c(O)c4ccccc4nc23)c2nc3ccccc3c(O)c12,IC50,[1],0.29 µM
CN(C)CCNc1ccc(C(=O)NCCCNC(=O)c2ccc(NCCN(C)C)c3c(O)c4ccccc4nc23)c2nc3ccccc3c(O)c12,IC50,[1],> 10 µM
CN(CCCNC(=O)c1ccc(Cl)c2c(O)c3ccccc3nc12)CCCNC(=O)c1ccc(Cl)c2c(O)c3ccccc3nc12,IC50,[1],0.34 µM
CN(C)CCNc1ccc(C(=O)NCCCN(C)CCCNC(=O)c2ccc(NCCN(C)C)c3c(O)c4cc(O)ccc4nc23)c2nc3ccc(O)cc3c(O)c12,IC50,[1],0.8 µM
COc1ccc2nc3c(C(=O)NCCN(C)C)ccc(NCCN(C)CCNc4ccc(C(=O)NCCN(C)C)c5nc6ccc(OC)cc6c(O)c45)c3c(O)c2c1,K app,[2],8.8e+06 M⁻¹
same,IC50,[1],3.3 µM
CN(C)CCNc1ccc(C(=O)NCCN(C)CCNC(=O)c2ccc(NCCN(C)C)c3c(O)c4cc(O)ccc4nc23)c2nc3ccc(O)cc3c(O)c12,IC50,[1],8.9 µM
CN(C)CCNc1ccc(C(=O)NCCCN(C)CCCNC(=O)c2ccc(NCCN(C)C)c3cc4ccccc4nc23)c2nc3ccccc3cc12,IC50,[1],0.23 µM
CN(C)CCNc1ccc(C(=O)NCCN(C)CCNC(=O)c2ccc(NCCN(C)C)c3cc4ccccc4nc23)c2nc3ccccc3cc12,IC50,[1],2 µM
CN(C)CCNC(=O)c1ccc(NCCN(C)CCNc2ccc(C(=O)NCCN(C)C)c3nc4ccccc4c(O)c23)c2c(O)c3ccccc3nc12,K app,[2],3.8e+07 M⁻¹
same,IC50,[1],0.41 µM
COc1ccc2nc3c(C(=O)NCCN(C)CCNC(=O)c4ccc(NCCN(C)C)c5c(O)c6cc(OC)ccc6nc45)ccc(NCCN(C)C)c3c(O)c2c1,IC50,[1],0.89 µM
CN(C)CCNC(=O)c1ccc(NCCCN(C)CCCNc2ccc(C(=O)NCCN(C)C)c3nc4ccccc4c(O)c23)c2c(O)c3ccccc3nc12,K app,[2],7.5e+07 M⁻¹
same,Growth,[3],-6%
same,Growth,[4],22%
same,Growth,[5],-86%
same,Growth,[6],-96%
same,Growth,[7],-35%
same,Growth,[8],20%
same,IC50,[1],0.00043 µM
same,Growth,[9],-90%
same,Growth,[10],-52%
same,Growth,[11],-49%
same,Growth,[12],-37%
same,Growth,[13],16%
same,Growth,[14],12%
same,Growth,[15],-93%
same,Growth,[16],-65%
same,Growth,[17],30%
same,Growth,[18],-74%
same,Growth,[19],46%
same,Growth,[20],-98%
same,Growth,[21],-26%
same,Growth,[22],30%
same,Growth,[23],-72%
same,Growth,[24],-31%
same,Growth,[25],11%
same,Growth,[26],-55%
same,Growth,[27],-20%
same,Growth,[28],38%
same,Growth,[29],-47%
CN(C)CCNC(=O)c1ccc(NCCCN(C)CCCNc2ccc(C(=O)NCCN(C)C)c3nc4ccccc4cc23)c2cc3ccccc3nc12,K app,[2],9.4e+07 M⁻¹
same,IC50,[1],0.047 µM
CN(C)CCNC(=O)c1ccc(NCCN(C)C)c2c(O)c3cc([N+](=O)[O-])ccc3nc12,IC50,[1],0.19 µM
CN(CCNC(=O)c1ccc(Cl)c2c(O)c3ccccc3nc12)CCNC(=O)c1ccc(Cl)c2c(O)c3ccccc3nc12,IC50,[1],5.5 µM
CN(C)CCNC(=O)c1ccc(NCCCN(C)CCCNc2ccc(C(=O)NCCN(C)C)c3nc4ccc(O)cc4c(O)c23)c2c(O)c3cc(O)ccc3nc12,K app,[2],7.4e+07 M⁻¹
same,IC50,[1],6.9 µM
O=C1c2c(O)ccc(O)c2C(=O)c2c(NCCNCCO)ccc(NCCNCCO)c21 [MITOXANTRONE],IC50,[1],0.01 µM
